ChEMBL document CHEMBL2176870 (J Med Chem, 2012)
Converted amounts (≈) assume the structure as drawn.

Legend:
Staphylococcus aureus = assay: Antibacterial activity against Staphylococcus aureus CIP54.146 after 18 hrs by broth microdilution method; format: functional; details: CIP54.146, 18 h
How it was run: (§1)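 CLSI broth microdilution with serial 2-fold dilutions from 0.06 to 64 μg/mL. Cation-adjusted Mueller–Hinton broth, inoculum 5 × 10^5 CFU/mL, incubated at 35 °C for 18 h. MIC taken as the lowest concentration with no visible growth.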

Streptococcus pneumoniae = assay: Antibacterial activity against Streptococcus pneumoniae D39 after 18 hrs by broth microdilution method; format: functional; details: D39, 18 h
How it was run: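 CLSI broth microdilution with 2-fold dilutions from 0.06 to 64 μg/mL. Cation-adjusted Mueller–Hinton broth with 2.5% lysed horse blood, inoculum 5 × 10^5 CFU/mL, grown at 35 °C for 18 h in 5% CO2. MIC is the lowest concentration showing no visible growth.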

Escherichia coli = assay: Antibacterial activity against Escherichia coli C7 after 18 hrs by broth microdilution method; format: functional; details: C7, 18 h
Enterococcus faecalis = assay: Antibacterial activity against Enterococcus faecalis ATCC 29212 after 18 hrs by broth microdilution method; format: functional; details: ATCC 29212, 18 h; how it was run: as §1
[1] = target: T1, Enoyl-[acyl-carrier-protein] reductase [NADPH] FabI (Staphylococcus aureus, UniProt Q6GI75); assay: Inhibition of Staphylococcus aureus recombinant FabI using trans-2-octenoyl N-acetylcysteamine thioester as substrate preincubated for 60 mins
T1 sequence (Q6GI75 whole entry): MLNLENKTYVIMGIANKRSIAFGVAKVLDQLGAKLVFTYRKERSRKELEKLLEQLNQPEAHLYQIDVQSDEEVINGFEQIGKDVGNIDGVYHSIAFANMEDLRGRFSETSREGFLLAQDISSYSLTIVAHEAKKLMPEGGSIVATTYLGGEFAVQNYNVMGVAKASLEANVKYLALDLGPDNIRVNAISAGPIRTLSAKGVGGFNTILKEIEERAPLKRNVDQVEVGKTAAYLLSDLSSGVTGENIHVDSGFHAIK
How it was run: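 Recombinant S. aureus FabI (2 nM) in 50 mM ADA pH 6.5, 1 mM DTT, 0.006% Triton X-100, 50 mM NaCl. Preincubated 60 min at room temperature with 40 μM NADPH, 10 μM NADP+ and inhibitor in DMSO. Reaction started with 100 μM t-o-NAC. Inhibition versus untreated samples; IC50 by Langmuir fit.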

[2] = Cytotoxicity against human HepG2 cells; format: cell-based; details: read-out: ED50 (the source's name)
[3] = target: T2, Enoyl-[acyl-carrier-protein] reductase [NADH] FabI (Escherichia coli K-12, UniProt P0AEK4); assay: Inhibition of Escherichia coli FabI using crotonoyl-CoA as substrate preincubated for 90 mins
T2 sequence (P0AEK4 whole entry): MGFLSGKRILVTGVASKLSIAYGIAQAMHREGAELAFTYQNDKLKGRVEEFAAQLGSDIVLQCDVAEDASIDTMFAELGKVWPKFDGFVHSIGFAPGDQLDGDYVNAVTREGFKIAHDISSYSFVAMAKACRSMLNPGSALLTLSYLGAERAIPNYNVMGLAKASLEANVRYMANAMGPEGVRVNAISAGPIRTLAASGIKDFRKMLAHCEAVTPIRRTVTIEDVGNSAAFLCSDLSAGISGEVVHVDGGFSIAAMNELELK
How it was run: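 Recombinant C-terminal 6-His-tagged E. coli FabI (40 nM) in 50 mM Hepes pH 7.5, 100 μM DTT, 0.006% Triton X-100. Enzyme preincubated with 20 μM NADH, 10 μM NAD+ and inhibitor in DMSO for 90 min at room temperature. Reaction started with 50 μM crotonoyl-CoA. 6–10 concentrations; IC50 by Langmuir fit.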

## CCc1cc(O)c(Oc2cccnc2N)cc1F
Staphylococcus aureus
  MIC: 0.5 µg/mL (≈ 2.01 µM)
Streptococcus pneumoniae
  MIC: > 32 µg/mL
Escherichia coli
  MIC: 0.25 µg/mL (≈ 1.01 µM)
Enterococcus faecalis
  MIC: > 32 µg/mL
[1]
  IC50: 56 nM

## CCc1cc(OC)c(Oc2ccc(C(N)=O)cc2F)cc1F
Staphylococcus aureus
  MIC: > 32 µg/mL
Streptococcus pneumoniae
  MIC: > 32 µg/mL
Escherichia coli
  MIC: > 32 µg/mL
[2]
  CC50: > 32 µg/mL
Enterococcus faecalis
  MIC: > 32 µg/mL
[1]
  IC50: 21000 nM

## Cc1ccc(-c2ccc(Oc3cccc(F)n3)c(O)c2)cc1
Staphylococcus aureus
  MIC: 8 µg/mL (≈ 27.1 µM)
Streptococcus pneumoniae
  MIC: 16 µg/mL (≈ 54.2 µM)
Escherichia coli
  MIC: 8 µg/mL (≈ 27.1 µM)
[3]
  IC50: 6500 nM
Enterococcus faecalis
  MIC: > 32 µg/mL

## Oc1cc(C(F)=C(F)F)ccc1Oc1cccc(F)n1
Staphylococcus aureus
  MIC: 1 µg/mL (≈ 3.51 µM)
Streptococcus pneumoniae
  MIC: > 32 µg/mL
Escherichia coli
  MIC: 16 µg/mL (≈ 56.1 µM)
Enterococcus faecalis
  MIC: > 32 µg/mL

## CCc1ccc(Oc2cccc(F)n2)c(O)c1
Staphylococcus aureus
  MIC: 0.25 µg/mL (≈ 1.07 µM)
Streptococcus pneumoniae
  MIC: > 64 µg/mL
Escherichia coli
  MIC: 4 µg/mL (≈ 17.1 µM)
[3]
  IC50: 590 nM
Enterococcus faecalis
  MIC: > 32 µg/mL

## Oc1cc(CCCn2cncn2)ccc1Oc1cccc(F)n1
Staphylococcus aureus
  MIC: 4 µg/mL (≈ 12.7 µM)
Streptococcus pneumoniae
  MIC: > 32 µg/mL
Escherichia coli
  MIC: > 32 µg/mL
[3]
  IC50: 6900 nM
Enterococcus faecalis
  MIC: > 32 µg/mL

## CCc1ccc(Oc2ccc(S(C)(=O)=O)cc2F)c(O)c1
Staphylococcus aureus
  MIC: 0.25 µg/mL (≈ 0.806 µM)
Streptococcus pneumoniae
  MIC: > 32 µg/mL
Escherichia coli
  MIC: 1 µg/mL (≈ 3.22 µM)
[3]
  IC50: 140 nM
Enterococcus faecalis
  MIC: > 32 µg/mL

## CCc1ccc(Oc2ccc(NCCCO)cc2F)c(O)c1
Staphylococcus aureus
  MIC: 0.25 µg/mL (≈ 0.819 µM)
Streptococcus pneumoniae
  MIC: > 32 µg/mL
Escherichia coli
  MIC: 16 µg/mL (≈ 52.4 µM)
[3]
  IC50: 1000 nM
Enterococcus faecalis
  MIC: > 32 µg/mL

## CCc1cc(O)c(Oc2ccccc2)cc1F
Staphylococcus aureus
  MIC: 0.062 µg/mL (≈ 0.267 µM)
Streptococcus pneumoniae
  MIC: 16 µg/mL (≈ 68.9 µM)
Escherichia coli
  MIC: 1 µg/mL (≈ 4.31 µM)
[2]
  CC50: 16 µg/mL (≈ 68.9 µM)
Enterococcus faecalis
  MIC: 32 µg/mL (≈ 138 µM)
[1]
  IC50: 37 nM

## Oc1cc(CC(F)(F)F)ccc1Oc1cccc(F)n1
Staphylococcus aureus
  MIC: 0.25 µg/mL (≈ 0.87 µM)
Streptococcus pneumoniae
  MIC: > 64 µg/mL
Escherichia coli
  MIC: 4 µg/mL (≈ 13.9 µM)
Enterococcus faecalis
  MIC: > 32 µg/mL

## CCc1ccc(Oc2ccc(S(=O)(=O)CCC3OCCO3)cc2)c(O)c1
Staphylococcus aureus
  MIC: 0.25 µg/mL (≈ 0.661 µM)
Streptococcus pneumoniae
  MIC: > 32 µg/mL
Escherichia coli
  MIC: 16 µg/mL (≈ 42.3 µM)
[3]
  IC50: 380 nM
Enterococcus faecalis
  MIC: > 32 µg/mL

## CCc1ccc(Oc2ccc(NS(=O)(=O)C3CC3)cc2F)c(O)c1
Staphylococcus aureus
  MIC: 1 µg/mL (≈ 2.85 µM)
Streptococcus pneumoniae
  MIC: > 32 µg/mL
Escherichia coli
  MIC: 16 µg/mL (≈ 45.5 µM)
[3]
  IC50: 2300 nM
Enterococcus faecalis
  MIC: > 32 µg/mL

## Oc1cc(Cl)ccc1Oc1ccc(Cl)cc1Cl [TRICLOSAN]
Staphylococcus aureus
  MIC: 0.031 µg/mL (≈ 0.107 µM)
Streptococcus pneumoniae
  MIC: 8 µg/mL (≈ 27.6 µM)
Escherichia coli
  MIC: 0.125 µg/mL (≈ 0.432 µM)
[2]
  CC50: 2 µg/mL (≈ 6.91 µM)
Enterococcus faecalis
  MIC: 2 µg/mL (≈ 6.91 µM)

## Oc1cc(C(O)C(F)(F)F)ccc1Oc1cccc(F)n1 (stereo not given)
Staphylococcus aureus
  MIC: 1 µg/mL (≈ 3.3 µM)
Streptococcus pneumoniae
  MIC: > 32 µg/mL
Escherichia coli
  MIC: 16 µg/mL (≈ 52.8 µM)
[3]
  IC50: 3400 nM
Enterococcus faecalis
  MIC: > 32 µg/mL

## CCc1ccc(Oc2ccc(C(C)=O)cc2F)c(O)c1
Staphylococcus aureus
  MIC: 0.062 µg/mL (≈ 0.226 µM)
Streptococcus pneumoniae
  MIC: 16 µg/mL (≈ 58.3 µM)
Escherichia coli
  MIC: 1 µg/mL (≈ 3.65 µM)
[3]
  IC50: 110 nM
Enterococcus faecalis
  MIC: 16 µg/mL (≈ 58.3 µM)

## CCc1ccc(Oc2ccc(S(=O)(=O)NCCc3ccccn3)cc2F)c(O)c1
Staphylococcus aureus
  MIC: 0.25 µg/mL (≈ 0.6 µM)
Streptococcus pneumoniae
  MIC: > 32 µg/mL
Escherichia coli
  MIC: 16 µg/mL (≈ 38.4 µM)
[3]
  IC50: 150 nM
Enterococcus faecalis
  MIC: > 32 µg/mL

## CCc1ccc(Oc2ccccc2NC)c(O)c1
Staphylococcus aureus
  MIC: 4 µg/mL (≈ 16.4 µM)
Streptococcus pneumoniae
  MIC: > 32 µg/mL
Escherichia coli
  MIC: > 32 µg/mL
[3]
  IC50: 112000 nM
Enterococcus faecalis
  MIC: > 32 µg/mL

## CC(C)Cc1ccc(Oc2cccc(F)n2)c(O)c1
Staphylococcus aureus
  MIC: 1 µg/mL (≈ 3.83 µM)
Streptococcus pneumoniae
  MIC: > 32 µg/mL
Escherichia coli
  MIC: 4 µg/mL (≈ 15.3 µM)
[3]
  IC50: 570 nM
Enterococcus faecalis
  MIC: > 32 µg/mL

## CCCNc1ccc(Oc2ccc(CC)cc2O)c(F)c1
Staphylococcus aureus
  MIC: 0.25 µg/mL (≈ 0.864 µM)
Streptococcus pneumoniae
  MIC: 16 µg/mL (≈ 55.3 µM)
Escherichia coli
  MIC: 16 µg/mL (≈ 55.3 µM)
[3]
  IC50: 850 nM
Enterococcus faecalis
  MIC: > 32 µg/mL

## CCCc1ccc(Oc2cccc(OC)c2)c(O)c1
Staphylococcus aureus
  MIC: 1 µg/mL (≈ 3.87 µM)
Streptococcus pneumoniae
  MIC: > 32 µg/mL
Escherichia coli
  MIC: 16 µg/mL (≈ 61.9 µM)
[3]
  IC50: 3100 nM
Enterococcus faecalis
  MIC: > 32 µg/mL

## OCc1ccc(Oc2cccc(F)n2)c(O)c1
Staphylococcus aureus
  MIC: 4 µg/mL (≈ 17 µM)
Streptococcus pneumoniae
  MIC: > 32 µg/mL
Escherichia coli
  MIC: > 32 µg/mL
[3]
  IC50: 29000 nM
Enterococcus faecalis
  MIC: > 32 µg/mL

## CCc1cc(O)c(Oc2ccc[nH]c2=O)cc1F
Staphylococcus aureus
  MIC: > 32 µg/mL
Streptococcus pneumoniae
  MIC: > 32 µg/mL
Escherichia coli
  MIC: > 32 µg/mL
Enterococcus faecalis
  MIC: > 32 µg/mL
[1]
  IC50: > 100000 nM

## CCc1cc(O)c(Oc2ccc(C(=O)N3CCNC(=O)C3)cc2F)cc1F
Staphylococcus aureus
  MIC: 0.25 µg/mL (≈ 0.664 µM)
Streptococcus pneumoniae
  MIC: > 32 µg/mL
Escherichia coli
  MIC: 4 µg/mL (≈ 10.6 µM)
[2]
  CC50: > 32 µg/mL
Enterococcus faecalis
  MIC: > 32 µg/mL
